Data on three compounds can be found in ChEMBL document CHEMBL1123318, “(S)-3-[(benzyloxy)methyl]morpholine hydrochloride: a nonstimulant appetite suppressant without conventional neurotransmitter releasing properties” (J Med Chem, 1986).

Molecules are shown by their SMILES.

The subject of assay [1] is Canis familiaris. Kind of assay: Compound was evaluated for mean increase in food intake in dogs at 1 hour after oral administration at a dose 10 mg/kg. It counts as functional, Canis lupus familiaris. Summed up:
(§1)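 Mature beagle dogs were trained to a daily 4-h feeding period with free access to meat. Groups of three received oral drug in soft gelatin capsules 1 h before feeding, and controls received empty capsules. All dogs got placebo on days 1–2, then drug or placebo on days 3–5. Leftover food was weighed at 1 and 2 h. Per-dog % change was taken against the days 1–2 mean, then averaged over days 3–5 and per group.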

The species entered for assay [2] is Rattus norvegicus. Put plainly: Compound was found to have no effect on the release or uptake of dopamine at in rat brain synaptosomes; Inactive. The class given is functional.
For assay [3], the system named is Canis familiaris. Put plainly: Compound was evaluated for mean reduction in food in take in dogs at 2 hour after dosing. It counts as functional, Canis lupus familiaris. Summed up: as §1
For assay [4], the system named is Canis familiaris. Kind of assay: Compound was evaluated for mean reduction in food intake in dogs at a dose 15 mg/kg at 2 hour after dosing for the first 3 days. It counts as functional, Canis lupus familiaris. In outline: (§2)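 Chronic regime: three beagle dogs on a daily 4-h meat feeding period were given a daily oral dose for 3 weeks. Food intake was measured 2 h after dosing. The mean % reduction versus control intake was compared between the first 3 and the last 3 days of the test.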

Assay [5] is filed under the species Canis familiaris. Put plainly: Compound was evaluated for oral ED50 for appetite suppression in dogs. The class given is functional. The settings on record: Canis lupus familiaris. Summed up: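 ED50 for the 1-h food intake effect: five pairs of trained beagle dogs were randomly allocated to oral 5, 10, 15 or 20 mg/kg or to an undosed placebo pair. Treatments ran on successive days in a Latin Square design, and food was weighed 1 h into the feeding period.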

The species entered for assay [6] is Rattus norvegicus. Kind of assay: Compound was found to have no effect on the release or uptake of noradrenaline at in rat brain synaptosomes; Inactive. It counts as functional.
Assay [7] relates to Canis familiaris. Put plainly: Compound was evaluated for mean reduction in food intake in dogs at 1 hour after dosing. It counts as functional, Canis lupus familiaris. Summed up: as §1
For assay [8], the species on record is Rattus norvegicus. Kind of assay: Compound was found to have no effect on the release or uptake of serotonin at in rat brain synaptosomes; Inactive. The class given is functional.
The subject of assay [9] is Canis familiaris. Kind of assay: Compound was evaluated for mean reduction in food intake in dogs at a dose 15 mg/kg at 2 hour after dosing for the last 3 days. The class given is functional, Canis lupus familiaris. Summed up: as §2
Assay [10] relates to Canis familiaris. Put plainly: Compound was evaluated for mean increase in food intake in dogs after oral administration at a dose 3 mg/kg. The class given is functional, Canis lupus familiaris.
The test system of assay [11] is Canis familiaris. Put plainly: Compound was evaluated for mean reduction in food intake in three dogs at a dose 3 mg/kg orally for 3 weeks at 2 hour after dosing for the first 3 days. It counts as functional, Canis lupus familiaris. The settings on record: route oral. In outline: as §2

In the case of `Cl.c1ccc(COC[C@@H]2COCCN2)cc1`, the Increase in the assay with Canis familiaris [1] worked out at 13%.
A word on the IC50: it is the point on the concentration scale where inhibition reaches its midpoint. A low value points to inhibition by little substance. Usually ED50 stands for the midpoint of the dose-response relation. In the case of `Cl.c1ccc(COC[C@H]2COCCN2)cc1`, the IC50 in the assay listed under Rattus norvegicus [2], in the assay filed under Rattus norvegicus [6] and in the assay filed under Rattus norvegicus [8] was above 10 µM throughout. Also, the Reduction in the assay on Canis familiaris [3] turned out to be 47%; with Canis familiaris [4] it was 53%; in the assay with Canis familiaris [7], 51%; in the assay on Canis familiaris [9], 56%. This compound came in with an ED50 in the assay filed under Canis familiaris [5] of 12 mg/kg.
As for `CCN(CC)C(C)C(=O)c1ccccc1.Cl` (configuration not stated) [DIETHYLPROPION HYDROCHLORIDE], the Increase in the assay on Canis familiaris [10] is listed as 5%. The Reduction with Canis familiaris [11] is given as 86%. In addition, the ED50 in the assay listed under Canis familiaris [5] came out at 2 mg/kg.
